Experimental data taken from ChEMBL document CHEMBL4513216, “Probing the Open Global Health Chemical Diversity Library for Multistage-Active Starting Points for Next-Generation Antimalarials” (ACS Infect Dis, 2020).

Assay: Toxicity liver stage against HepG2, at 10uM
Assay type: cell-based
Set-up: test concentration 10 uM, cell line HepG2-A16-CD81EGFP
Settings: human, HepG2-A16-CD81EGFP cells; read-out: INHIBITION
Summary of the method: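 Uninfected HepG2-A16-CD81EGFP cells, 3 × 10^3 per well, 1536-well, plated on prespotted compound at 10 μM final, parasite-free screening media added to match infected plates; puromycin 10 μM positive, DMSO 0.5% negative; run in parallel with 48 h PbLuc assay at 37 °C, 5% CO2; viability by CellTiter-Glo luminescence, normalized to controls.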

SMILES	cytotoxicity at 10 µM
COc1ccc(CNC[C@H]2COCc3nc4cccnc4n32)cn1	-0.772%
COc1ccc(S(=O)(=O)N2CCC(Cn3ccnc3)CC2)cc1	-0.178%
CCCC(=O)NCC(Cc1cccc(F)c1)N1CCCC1=O (centres undefined)	-2.91%
COc1ccc(Cl)cc1NC(=O)N1CCc2nc(NC(C)=O)sc2C1	12.1%
CN(C)CCN1C[C@@H]2CN(C(=O)C3CC=CC3)C[C@@H]2C1=O	-1.34%
CC(C)N(C)Cc1n[nH]c2c1CCN(C(=O)c1cc[nH]n1)C2	-134%
CC(C)c1ccc(-n2nnc(C(=O)O)c2-c2ccccn2)cc1	9.18%
COc1ccc(-c2nnsc2C(=O)N2CCOCC2)cc1	3.03%
Cc1nn(C)c2c(=O)n(Cc3ccc(C#N)cc3)nnc12	3.12%
O=C(c1nn[nH]c1Nc1cccc(Cl)c1)N1CCSCC1	20.3%
COCCNc1cc(C(=O)N2CCOCC2)nc(C)n1	0.598%
Cc1noc(C)c1-c1cccc(C2CCN(CC(=O)N(C)C)CC2)n1	6.33%
CCOCCCNc1ncc(-c2cccc(F)c2)c(-c2nccn2C)n1	12.5%
Cc1nc(C)n(CC(=O)N2CCCC(c3nc(C)n4c(C)csc34)C2)n1 (centres undefined)	2.08%
NCCCC(=O)NCC1(O)CCN(c2ccnc3cccnc23)C1 (centres undefined)	1.58%
NC1(CN2CCOCC2)CCCCC1	1.72%
CC(=O)NCCNC(=O)c1nc(C2CC2)n(-c2ccccc2Cl)n1	9.74%
N#Cc1cn(C2CC2)c(=O)n(Cc2ncc(-c3cccs3)o2)c1=O	14.8%
O=C1CN(Cc2occc2C(=O)NCCc2ccc(F)cc2)CCN1	-10.2%
COC(=O)COc1c(F)cc(Br)cc1C(C)=O	2.63%
CCCn1nc(C(=O)N(C)Cc2nnc3n2CCC3)ccc1=O	1.77%

SMILES	cytotoxicity at 10 µM
N#Cc1cccc(S(=O)(=O)NC2CCN(CC(F)(F)F)C2)c1 (centres undefined)	-1.03%
CC1CN(C)CCN1C(=O)c1cccn1Cc1ccncc1 (centres undefined)	-5.53%
CCOC(=O)C(C)NC(=O)CCSc1ccc(F)cc1 (centres undefined)	9.13%
Cc1csc(CN(CC2CCCO2)C(=O)c2occc2C)n1 (centres undefined)	0.489%
NC(=O)CN(CC(=O)NCc1cc(F)cc(F)c1)C1CCCC1	-8.58%
Cc1nc(C(C)C)sc1C(=O)N(C)Cc1cnn(C)c1	6.45%
CCc1nc(C2CCCN(C(=O)C3=NN(CC)C(=O)CC3)C2)no1 (centres undefined)	-9.28%
CC(Nc1cccc2c1OCCO2)C(=O)Nc1cccc(C#N)c1 (centres undefined)	4.7%
Cn1cc(CC2CC(=O)N(Cc3ccc(Cl)cc3)C2=O)cn1 (centres undefined)	-0.276%
CN(C1CCN(c2ccccn2)CC1)S(=O)(=O)c1ccc(F)cc1	11.2%
CN1CCN(CC(NCc2ccc(F)c(F)c2)c2ccccc2)CC1 (centres undefined)	-10%
NCC1(c2cccc(C(F)(F)F)c2)CCCCC1	-8.66%
CCn1nc2c(cc1=O)CN(Cc1nc3ccccc3o1)CC2	-8.9%
N#Cc1ccc(F)c(CNC(=O)NC(CO)Cc2ccccc2)c1 (centres undefined)	1.98%
Cn1ccnc1CNC(=O)N(CCCO)C1CCc2ccccc21 (centres undefined)	-11.6%
O=C(NCC(O)c1ccc(F)c(F)c1)c1ccccc1F (centres undefined)	-3%
O=C(CS(=O)(=O)Cc1ccccc1)NCc1ccccc1F	-17.6%
COc1ccc(CCC(=O)N(C)CCN2CCOCC2)cc1OC	7.83%
CN(Cc1cnn(C)c1)C(=O)NC1CCCC1	7.43%
Cc1nccc(CNC(=O)Nc2cc(C(F)(F)F)c[nH]c2=O)n1	-1.16%
O=C(c1[nH]nc(C2CC2)c1Cl)N1CCN(C2CC2)CC1	-5.58%

SMILES	cytotoxicity at 10 µM
CC(C)CC(=O)Nc1cc(C(=O)N(C)C(C)C)ccc1Cl	-7.62%
CC(c1cccnc1)N1CCN(CCc2ccccn2)CC1 (centres undefined)	-6.18%
CS(=O)(=O)N1CCC(OCCCc2ccccc2)C1 (centres undefined)	8.13%
CCN(CCNCc1cccc(C#N)c1)C1CC1	-11.3%
COc1ccc(C(NCc2cccc(C#N)c2)C2CC2)cc1 (centres undefined)	15.9%
CN(C)C(=O)c1ccc(NCCNc2ccc3ccccc3n2)nc1	4.63%
Cc1ccc(C2CSCCN2C(=O)c2cnsn2)o1 (centres undefined)	5.11%
c1nc(CSc2nnc(C3CC3)s2)cs1	-5.54%
COc1ccc(CNc2nncs2)cc1F	-4.23%
Cc1cc(CC(=O)NC2CCCN(c3ccccc3Cl)C2=O)n[nH]1 (centres undefined)	3.55%
Cc1cc(NC(=O)C(C)N2CCN(c3ccccc3F)CC2)no1 (centres undefined)	2.83%
COc1cc2ccn(CCCO)c(=O)c2cc1F	-7.91%
CC(NC(=O)N1CCC[C@H]1CO)c1noc(-c2ccccc2)n1 (some centres undefined)	-6.67%
COCC(O)CNC(=O)c1cc(COc2ccc3c(c2)CCCC3)on1 (centres undefined)	-147%
CC(C)(C)C(=O)N1CCCC1c1ccc(C(=O)N2CCOCC2)s1 (centres undefined)	-145%
CC[C@H](C)[C@@H](CO)NC(C)Cc1ccc(F)cc1 (some centres undefined)	-6.27%
CCc1nc(C)c([C@H]2CN(C)C[C@@H]2C(=O)Nc2ccccc2F)[nH]1	2.16%
CC(C)Oc1cc(N2CC[C@H](CO)[C@@H](O)C2)nc(N)n1	2.41%
Cc1nnsc1CN1CCCC1c1nc(-c2ccccc2)no1 (centres undefined)	-45.8%
Cc1cccnc1CN(C)C(C(=O)O)c1ccc(-c2ccn[nH]2)cc1 (centres undefined)	12.2%
Cc1ccn(-c2cncc(C(N)=O)c2)n1	0.0642%

SMILES	cytotoxicity at 10 µM
Cc1ccccc1CN1CCN(C(=O)c2ccn(C(C)(C)C)c2)CC1	-0.585%
CC(C)c1ncc(CN2C[C@@H](CN3CCCN(C)CC3)[C@@H](CO)C2)cn1	-9.77%
Cc1nnnn1CCC(=O)N1CCC2(CCC(=O)N(CC3CC3)C2)CC1	4.17%
Cc1ccnc(CC(C)N(C)Cc2ccc3c(c2)OCCO3)c1 (centres undefined)	-4.24%
O=S(=O)(c1c(N2CCCCC2)ccc2nonc12)N1CCCCC1	-3.39%
O=C(O)CCc1cc2n(n1)CCCN(C(=O)c1ccc3cc[nH]c3c1)C2	-13.3%
CSCC(=O)NS(=O)(=O)c1ccc2c(c1)OCCO2	-9.69%
COc1ccccc1C(O)CNCc1c(C(C)C)nn(C)c1N(C)C (centres undefined)	-7.31%
CCOc1cc(C)nc(N2CCN(C(=O)CC)CC2)n1	-6.68%
COCCCN(C)C1CCCN(Cc2noc(C)n2)C1 (centres undefined)	-8.06%
Cc1cc(C)c(CNC(=O)N2CCN(c3ncccn3)CC2)c(=O)[nH]1	-6.28%
N#Cc1ccnc(N2CCN(C(=O)Cc3ccc4c(c3)CCO4)CC2)c1	-4.1%
CC(C)COCC(NC(=O)c1ccccn1)c1ccco1 (centres undefined)	-7.52%
Cc1cnn(CC2CCCN2CC(=O)Nc2nc(C)cs2)c1 (centres undefined)	-6.26%
Cn1nc(CN2CCOCC2)c2c1CN(Cc1ccsc1)C2	-145%
CN1CCN(C)C(c2nnc3ccc(C(=O)N4CCOCC4)cn23)C1 (centres undefined)	-130%
O=C(c1cnccn1)N1CCCC2(CCN(Cc3ccc(F)cc3)C2)C1 (centres undefined)	-153%
Cn1cc(C[C@H]2[C@H](N3CCOCC3)CCN2c2ncc(F)cn2)cn1	7.23%
CN(C)C(=O)CN1CCCC12CCCN(c1ncc(F)cn1)C2 (centres undefined)	-2.51%
Cc1nc(N2CCCC2)nc2c1CCN(Cc1ccoc1)CC2	-134%
Cc1nc(CN2C(=O)COC3(CCN(C)CC3)C2C)cs1 (centres undefined)	-128%
